Here are results for 13 molecules from PubChem BioAssay.

By inhibition is commonly meant the change of the read-out against control, counted positive when it falls.

Each structure is given as a SMILES string. Calls of active or inactive are those of the source.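 The calls were made as follows, unless noted: active = a full or partial loss of lipid-probe fluorescence in the fish gall bladder, intestine or both, judged by eye; inactive = no fluorescence loss, or compound toxic to the fish.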

The nature of assay [1]: inhibitors of TNFa-induced NFkB p65 translocation, primary screen, imaging, HUVEC, MLSMR starter and 10KST1 sets (AID 438;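 active = inhibition above 20% together with a positive visual image hit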;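 also: compound added about 3h40 before a 20 min TNFalpha stimulation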;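 as to inhibition: signal is the nuclear over cytoplasmic p65 intensity ratio per well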). To be noted: HUVEC TNFa-induced p65 nuclear translocation; cell count: measured here: nuclei count (cytotoxicity indicator), at 2.08 µM; inhibition: at 2 µM, stronger effect = higher value, 0% TNFa-plus-vehicle, 100% no-TNFa wells.
Assay [2] in a line: endothelial E-selectin expression blockers – imaging, HUVEC, immunofluorescence, MLSMR starter and 10KST1 sets, primary screen (AID 487;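 active = visually confirmed hit in the image check and inhibition above 20%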;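 as to inhibition: signal is fraction of cell area covered by stained E-selectin grains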;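 as to nuclei count: 100% = median nuclei count of all wells on the same plate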). The settings on record: HUVEC TNFalpha-induced E-selectin immunofluorescence imaging, at 2 µM; inhibition: stronger effect = higher value; nuclei count: measured here: cell number, toxicity.
The nature of assay [3]: Primary imaging screen for DUSP6 inhibitors that restore phospho-Erk in transfected HeLa cells, chemical complementation (AID 609;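 active = compounds giving at least 50% inhibition in the cell-based MKP-3 phosphatase rescue imaging test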;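 as to inhibition: phospho-Erk level distribution per well compared with pooled transfected vehicle control wells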). To be noted: HeLa MKP-3 transfected, phospho-Erk imaging KS statistic, at 10 µM, cells stimulated with TPA for 15 min.
Assay [4] addresses Dual specificity protein phosphatase 6 (Homo sapiens) (UniProt Q16828). The assay is described as above. To be noted: HeLa MKP-3 transfected, phospho-Erk imaging KS statistic; at 10 µM; stronger effect = higher value; cells stimulated with TPA for 15 min.
Assay [5] deals with Voltage-gated potassium channel subunit beta-2 (Rattus norvegicus) (UniProt P62483). Nature of the assay: inhibitors of rat Kvbeta2 reductase activity – biochemical, NADPH fluorescence, primary screen (AID 622;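 active = fluorescence slope higher than the sample average by over 3 SD, cut at about -0.22 in these data, passing the limit was not always enough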;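 also: slope of raw intensity against log time taken from 70 to 1610 s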). The settings on record: recombinant KvBeta, 4-cyanobenzaldehyde reduction, at 10 µM, stronger effect = higher value.
Voltage-gated potassium channel subunit beta-2 (Rattus norvegicus), sequence (P62483 whole entry, looked up): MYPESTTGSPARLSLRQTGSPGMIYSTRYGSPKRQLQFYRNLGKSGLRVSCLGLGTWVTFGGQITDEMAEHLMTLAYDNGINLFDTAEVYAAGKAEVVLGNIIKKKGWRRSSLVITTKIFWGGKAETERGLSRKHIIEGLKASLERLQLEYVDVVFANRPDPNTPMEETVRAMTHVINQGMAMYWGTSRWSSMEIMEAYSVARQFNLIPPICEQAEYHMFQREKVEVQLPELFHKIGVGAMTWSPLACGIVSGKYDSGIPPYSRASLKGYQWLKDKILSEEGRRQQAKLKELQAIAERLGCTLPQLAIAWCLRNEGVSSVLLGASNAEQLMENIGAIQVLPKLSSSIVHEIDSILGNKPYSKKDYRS
The target is the same in assay [6]. As to the kind of experiment: enhancers of rat Kvbeta2 NADPH turnover – biochemical, NADPH fluorescence, primary screen (AID 623;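 active = NADPH fluorescence slope more negative than the mean of all samples by about 3 SD, 99.7% confidence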;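 also: fluorescence intensity change per second fitted from 20 to 320 s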). The settings on record: Recombinant KvBeta, NADPH fluorescence decrease slope, 10 min; at 10 µM; stronger effect = lower value.
Assay [7] concerns the target Alpha-2C adrenergic receptor (Homo sapiens) (UniProt P18825). Nature of the assay: compounds altering alpha2C-coupled GIRK flux – cell-based, HEK293 alpha2C/GIRK1/2, thallium flux, primary screen (AID 624;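 active = fluorescence slope after compound addition differing from the mean of all screened samples at 99.7% confidence, in either direction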;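 also: slope of fluorescence ratio to pre-addition baseline per second over 15 to 24 s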). The settings on record: thallium flux BTC fluorescence, at 10 µM, actives lie on both sides.
Assay [8] in a line: inhibitors of larval lipid processing in zebrafish, primary screen, whole organism, PED6 fluorescence, gall bladder and intestine (AID 686).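 Also: larvae 5 to 7 days old with five fish per well; signal comes from phospholipase A2 cleavage of quenched PED6 carried via bile; overnight exposure to compound and PED6 before scoring.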 The settings on record: Zebrafish larvae PED6 lipid processing, fluorescence scoring; screened at 20 µM (by protocol). The method, boiled down:
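Test system – live zebrafish larvae aged 5-7 days, whole organism · Buffer or medium – E3 fish medium · Reagent – quenched phospholipase substrate PED6, 100 nM final, ingested by larvae · Doses – 20 µM single dose · Incubation – overnight compound and PED6 incubation · Technique – visual fluorescence microscopy scoring of gall bladder, gut · Read-out basis – visual per-well fluorescence inhibition score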

A short description of assay [9]: loss of swimming-algae plug formation – whole organism, Chlamydomonas reinhardtii, WT vs cilia-less mutant, absorbance, 96-well, primary screen (AID 463189;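 active = inhibition at or above 50% relative to wild type and mutant plate controls; inactive = inhibition below 50%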;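 also: 0% = wild type cc124 cells in DMSO and 100% = ciliumless bld1 mutant cells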). To be noted: Chlamydomonas reinhardtii gravitaxis, OD600 absorbance, 2 days; at 10 µM; stronger effect = higher value.
The mark [10] stands for this setting: measured here: cell density z-score.
The mark [11] stands for this setting: measured here: nuclear c-Myc green intensity z-score.
[12] abbreviates: measured here: nuclear pErk red intensity z-score, stronger effect = higher value.

Alpha-2C adrenergic receptor (Homo sapiens), sequence (P18825 whole entry, looked up): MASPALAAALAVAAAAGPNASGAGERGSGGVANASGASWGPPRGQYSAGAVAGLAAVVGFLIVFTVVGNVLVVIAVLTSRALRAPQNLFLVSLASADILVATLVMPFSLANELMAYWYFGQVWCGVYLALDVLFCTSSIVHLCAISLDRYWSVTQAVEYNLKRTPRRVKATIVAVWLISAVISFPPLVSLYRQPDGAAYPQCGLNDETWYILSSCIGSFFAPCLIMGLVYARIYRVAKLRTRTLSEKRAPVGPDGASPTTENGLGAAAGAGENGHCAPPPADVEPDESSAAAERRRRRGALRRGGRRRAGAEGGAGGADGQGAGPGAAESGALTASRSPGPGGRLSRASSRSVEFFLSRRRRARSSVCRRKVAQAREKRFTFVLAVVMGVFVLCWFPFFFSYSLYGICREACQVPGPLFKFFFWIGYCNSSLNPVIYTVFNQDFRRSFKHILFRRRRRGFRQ
Dual specificity protein phosphatase 6 (Homo sapiens), sequence (Q16828 whole entry, looked up): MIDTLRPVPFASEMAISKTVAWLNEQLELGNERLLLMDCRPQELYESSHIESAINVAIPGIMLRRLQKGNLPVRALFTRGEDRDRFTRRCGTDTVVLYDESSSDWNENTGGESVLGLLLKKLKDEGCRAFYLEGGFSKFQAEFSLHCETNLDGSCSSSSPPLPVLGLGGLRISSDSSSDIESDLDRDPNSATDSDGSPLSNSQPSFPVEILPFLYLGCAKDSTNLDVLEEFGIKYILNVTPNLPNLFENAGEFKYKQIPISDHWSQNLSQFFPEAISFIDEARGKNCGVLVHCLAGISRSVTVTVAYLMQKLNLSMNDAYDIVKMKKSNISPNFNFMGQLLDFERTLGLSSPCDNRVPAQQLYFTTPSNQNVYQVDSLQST

With `COc1ccc(-c2nn3c(C4CCCCC4)nnc3s2)cc1OC`, the cell count in assay [1] was determined as 580. Moreover, the inhibition is -19.9% (inactive) in assay [1], -19.9% (inactive) in [2], -18.6% (inactive) in assay [4] and 25.1% (inactive) in [9]. Moreover, in assay [2], the nuclei count was determined as 159%. Moreover, the z-score is -0.887 in assay [3] (setting [10]), 0.0164 in assay [3] (setting [11]) and 0.338 in [3] (setting [12]). Moreover, the fluorescence slope in assay [5] is -0.442 (inactive). The NADPH fluorescence slope in assay [6] is -0.000143 (inactive). Moreover, the slope in [7] is 0.00441 (inactive). Besides, the call in assay [8] was inactive.

Turning to `CCN(CC)CCN1C(=O)C(=O)/C(=C(/O)c2ccc(C)cc2)C1c1cccnc1` (centres undefined), the cell count in assay [1] was found to be 390. Also, the inhibition in assay [1] is -0.5% (inactive); in [2] it was -20.8% (inactive); in [4], -5.89% (inactive); in assay [9], 8.05% (inactive). This molecule also displayed a nuclei count in assay [2] of 113%. Moreover, the z-score in assay [3] (setting [10]) was 0.619; in assay [3] (setting [11]) it was -0.778; in [3] (setting [12]) it was 0.527. For the same molecule, the fluorescence slope in assay [5] is -0.426 (inactive). Moreover, the NADPH fluorescence slope in assay [6] was -5.7e-05 (inactive). Further, the slope in assay [7] was 0.00669 (inactive). Also, the outcome in assay [8] was inactive.

On to `Fc1ccc2[nH]c3c(N4CCN(C5CCCCC5)CC4)ncnc3c2c1`, for which the cell count in [1] stood at 501. The inhibition in assay [1] is -4.2% (inactive); in assay [2] it was -68.6% (inactive); in assay [4] it was -6.48% (inactive); in [9], 128% (active). For the same molecule, in assay [2], the nuclei count was found to be 153%. Besides, the z-score in [3] (setting [10]) was -1.35; in assay [3] (setting [11]) it was 0.234; in [3] (setting [12]) it was 1.42. For the same molecule, the fluorescence slope in assay [5] is -0.152 (inactive). Also, the NADPH fluorescence slope in assay [6] is -1.9e-06 (inactive). For the same molecule, in assay [7], the slope is 0.00383 (inactive). Further, the result in assay [8] was inactive.

Turning to `CC1CN(C2CCN(C(=O)c3ccccc3Cl)CC2)CC(C)O1` (centres undefined), the cell count in assay [1] was 445. The inhibition in assay [1] was -0.2% (inactive); in assay [2] it was -214% (inactive); in assay [4], -5.62% (inactive); in [9], 0.742% (inactive). For the same molecule, in assay [2], the nuclei count is 151%. Also, the figures for the z-score in [3] (setting [10]), in assay [3] (setting [11]) and in [3] (setting [12]) were -0.321, -1.49 and -0.453, respectively. The fluorescence slope in [5] is -0.348 (inactive). Besides, the NADPH fluorescence slope in assay [6] was -1.1e-05 (inactive). Further, in [7], the slope is 0.00459 (inactive). Besides, the molecule was called inactive in [8].

In the case of `CCc1c(C(=O)O)[nH]c2ccc(Br)cc12`, the cell count in [1] is 581. In addition, the inhibition in assay [1] is -1.8% (inactive); in assay [2], -21.7% (inactive); in assay [4], -7.01% (inactive); in assay [9], -2.83% (inactive). The nuclei count in assay [2] came out at 171%. The z-score in assay [3] (setting [10]) is -0.258; in assay [3] (setting [11]) it was -0.825; in [3] (setting [12]), 2.03. Further, the fluorescence slope in assay [5] is -0.367 (inactive). In addition, the NADPH fluorescence slope in assay [6] is -5.4e-05 (inactive). Also, the slope in assay [7] was 0.00495 (inactive). The molecule was called inactive in assay [8].

In the case of `CCCCCc1ccc(-c2ccc(=O)[nH]n2)cc1`, in assay [1], the cell count amounted to 455. For the same molecule, the inhibition in [1] is -1.5% (inactive); in assay [2], -85% (inactive); in assay [4], 15.1% (inactive); in assay [9] it was -28.2% (inactive). The nuclei count in [2] turned out to be 107%. Also, the z-score is 1.16 in assay [3] (setting [10]), -0.256 in [3] (setting [11]) and -1.03 in [3] (setting [12]). In [5], the fluorescence slope was -0.516 (inactive). In addition, the NADPH fluorescence slope in assay [6] was -2.1e-05 (inactive). In addition, the slope in assay [7] is 0.00535 (inactive). The molecule was called inactive in assay [8].

On to `COc1cccc(-c2nc(N3CCN(Cc4ccccc4)CC3)c3ccccc3n2)c1O`, for which, in [1], the cell count worked out at 578. For the same molecule, the inhibition in assay [1] is -4.5% (inactive); in [2], 7% (inactive); in [4] it was 3.5% (inactive); in assay [9] it was 8.35% (inactive). The nuclei count in assay [2] is 126%. The z-score in [3] (setting [10]) is -0.018; in assay [3] (setting [11]), 0.0703; in assay [3] (setting [12]), 0.663. Also, in [5], the fluorescence slope is -0.272 (inactive). Besides, the NADPH fluorescence slope in [6] was 8.6e-06 (inactive). Also, the slope in assay [7] was 0.0051 (inactive). For the same molecule, in [8], the result was inactive.

As to `O=C(CN1C(=O)c2ccccc2C1=O)NCc1ccccn1`, the cell count in assay [1] was 400. The inhibition in assay [1] was -5.8% (inactive); in assay [2] it was -67.3% (inactive); in assay [4] it was 5.42% (inactive); in [9], 26% (inactive). Further, in assay [2], the nuclei count was found to be 171%. In addition, the z-score in assay [3] (setting [10]) is 0.0865; in assay [3] (setting [11]), -1.72; in assay [3] (setting [12]), 1.07. In addition, in assay [5], the fluorescence slope was -0.417 (inactive). Further, the NADPH fluorescence slope in [6] is -0.000121 (inactive). Also, in assay [7], the slope was 0.00507 (inactive). The molecule was classed as inactive in assay [8].

On to `CCCCOc1ccc(C(=O)OC2CC(C)N(C)CC2C)cc1` (centres undefined), for which the cell count in assay [1] was 358. The inhibition in assay [1] was -21.6% (inactive); in [2], -186% (inactive); in [4], -14% (inactive); in assay [9], 144% (active). In assay [2], this molecule displayed a nuclei count of 155%. Also, the z-score in assay [3] (setting [10]) is -0.354; in [3] (setting [11]) it was -1.1; in [3] (setting [12]) it was -0.696. Further, the fluorescence slope in assay [5] is -0.46 (inactive). Further, in assay [6], the NADPH fluorescence slope is -0.000115 (inactive). In [7], the slope is 0.00554 (inactive). Besides, the outcome in [8] was inactive.

With `CCOC(=O)c1ccc(N2CC(O)=C(c3nc4ccccc4c(=O)[nH]3)C2=N)cc1`, the cell count in [1] was 623. In addition, the inhibition in assay [1] was -11.3% (inactive); in [2], 45.3% (inactive); in assay [4] it was -13.3% (inactive); in assay [9], 2.42% (inactive). The same molecule gave a nuclei count in assay [2] of 186%. For the same molecule, the z-score in [3] (setting [10]) is -1.54; in assay [3] (setting [11]), 0.558; in assay [3] (setting [12]), 1.53. For the same molecule, the fluorescence slope in assay [5] is -0.208 (inactive). For the same molecule, in assay [6], the NADPH fluorescence slope was -1.8e-05 (inactive). The slope in assay [7] was 0.00503 (inactive). The molecule was classed as inactive in assay [8].

`CCOc1cccc(-c2nnc3sc(-c4ccco4)nn23)c1`: in assay [1], the cell count amounted to 668. Further, the inhibition was -1.9% (inactive) in [1], -152% (inactive) in assay [2], -13.3% (inactive) in assay [4] and 18.3% (inactive) in assay [9]. Besides, in [2], the nuclei count was 182%. Also, the z-score in [3] (setting [10]) is 0.882; in assay [3] (setting [11]), 2.36; in assay [3] (setting [12]) it was -0.0575. Also, in assay [5], the fluorescence slope is -0.428 (inactive). In addition, the NADPH fluorescence slope in assay [6] was -0.000142 (inactive). Besides, the slope in assay [7] was 0.00609 (inactive). Besides, the call in assay [8] was inactive.

As to `CC1(C)Cc2c(sc3nc4n(c(=N)c23)CCCCC4)CO1`, the cell count in [1] amounted to 637. Also, the inhibition in assay [1] is -5.2% (inactive); in assay [2], 57.2% (inactive); in [4], -7.28% (inactive); in assay [9], -1.35% (inactive). In [2], this molecule gave a nuclei count of 169%. For the same molecule, the z-score was -0.678 in assay [3] (setting [10]), 2.31 in assay [3] (setting [11]) and -0.487 in assay [3] (setting [12]). In addition, the fluorescence slope in [5] was -0.414 (inactive). The NADPH fluorescence slope in assay [6] was -4.7e-05 (inactive). The slope in [7] is 0.00482 (inactive). For the same molecule, the molecule was classed as inactive in [8].

As to `CC(=O)Nc1cc2c(cc1Br)OCCO2`, the cell count in [1] is 524. In addition, the inhibition in assay [1] was -18.7% (inactive); in assay [2] it was -80.8% (inactive); in assay [4], 16.1% (inactive); in [9], 33.1% (inactive). In [2], this molecule returned a nuclei count of 169%. Besides, the figures for the z-score in assay [3] (setting [10]), in assay [3] (setting [11]) and in assay [3] (setting [12]) were -0.0183, 1.62 and -0.826, respectively. Further, the fluorescence slope in assay [5] was -0.519 (inactive). In addition, the NADPH fluorescence slope in [6] was -3.4e-05 (inactive). The slope in [7] was 0.00516 (inactive). In addition, the molecule was classed as inactive in assay [8].
